Active and inactive are the calls of the source. The rule behind the calls is not given here.
Tests used:
[1] = molecular target: Neuronal acetylcholine receptor; alpha3/beta2 (Rattus norvegicus, UniProt P04757+P12390); test: Displacement of [3H]epibatidine from rat alpha3beta2 nAChR by liquid scintillation counting; assay type: protein-complex assay
[2] = Agonist activity at alpha3beta4* nAChR in human SH-SY5Y cells after 9.5 mins by 86Rb+ efflux assay; assay type: cell-based
Procedure, shortened: (§1)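 86Rb+ efflux: cells loaded with ~350,000 cpm 86Rb+ at least 4 h (typically overnight), rinsed with efflux buffer pH 7.4 (130 mM NaCl, 5.4 mM KCl, 2 mM CaCl2, 50 mM HEPES, 5 mM glucose). Test drug alone applied 9.5 min. Efflux normalized, after nonspecific subtraction, to specific efflux of fully efficacious carbamylcholine control; nonspecific defined with carbamylcholine plus mecamylamine; EC50 derived.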

[3] = Antagonist activity at alpha3beta4* in human SH-SY5Y cells assessed as reduction in carbamylcholine induced 86Rb+ efflux preincubated for 10 mins followed by carbamylcholine addition measured after 5 mins by Cherenkov counting; assay type: cell-based
Procedure, shortened: (§2)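 Same 86Rb+-loaded cells and pH 7.4 efflux buffer. Cells lysed in 0.1 M NaOH/0.1% SDS and Cerenkov counted. Specific efflux = total minus nonspecific (mecamylamine-blocked); inactivation IC50 derived from inhibition of carbamylcholine response.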

[4] = molecular target: Neuronal acetylcholine receptor; alpha4/beta4 (Rattus norvegicus, UniProt P09483+P12392); test: Displacement of [3H]epibatidine from rat alpha4beta4 nAChR by liquid scintillation counting; assay type: protein-complex assay
[5] = molecular target: Neuronal acetylcholine receptor; alpha2/beta2 (Rattus norvegicus, UniProt P12389+P12390); test: Displacement of [3H]epibatidine from rat alpha2beta2 nAChR by liquid scintillation counting; assay type: protein-complex assay
[6] = molecular target: T1, Acetylcholine receptor; alpha1/beta1/delta/gamma (Homo sapiens, UniProt P02708+P07510+P11230+Q07001); test: Agonist activity at alpha1beta1gammadelta nAChR in human TE671/RD cells after 9.5 mins by 86Rb+ efflux assay; assay type: cell-based; procedure, shortened: as §1
[7] = molecular target: T1, Acetylcholine receptor; alpha1/beta1/delta/gamma; test: Antagonist activity at alpha1beta1gammadelta nAChR in human TE671/RD cells assessed as reduction in carbamylcholine induced 86Rb+ efflux preincubated for 10 mins followed by carbamylcholine addition measured after 5 mins by Cherenkov counting; assay type: cell-based; procedure, shortened: as §2
[8] = molecular target: Neuronal acetylcholine receptor; alpha2/beta4 (Rattus norvegicus, UniProt P12389+P12392); test: Displacement of [3H]epibatidine from rat alpha2beta4 nAChR by liquid scintillation counting; assay type: protein-complex assay
[9] = molecular target: Neuronal acetylcholine receptor; alpha4/beta2 (Rattus norvegicus, UniProt P09483+P12390); test: Displacement of [3H]epibatidine from rat alpha4beta2 nAChR by liquid scintillation counting; assay type: protein-complex assay
[10] = molecular target: Neuronal acetylcholine receptor; alpha3/beta4 (Rattus norvegicus, UniProt P04757+P12392); test: Displacement of [3H]epibatidine from rat alpha3beta4 nAChR by liquid scintillation counting; assay type: protein-complex assay
[11] = Displacement of [3H]epibatidine from rat forebrain alpha4beta2* nAChR by liquid scintillation counting
[12] = molecular target: T2, Neuronal acetylcholine receptor; alpha4/beta2 (Homo sapiens, UniProt P17787+P43681); test: Antagonist activity at human alpha4beta2 expressed in human SH-EP1 cells assessed as reduction in carbamylcholine induced 86Rb+ efflux preincubated for 10 mins followed by carbamylcholine addition measured after 5 mins by Cherenkov counting; assay type: cell-based; procedure, shortened: as §2
[13] = Antidepressant activity in C57BL6 mouse at 10 mg/kg, ip administered 15 mins prior to testing by SmartCube automated system based method; assay type: functional, organism-based
Procedure, shortened: (§3)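 Male C57 BL6 mice, group-housed 4 per cage, 22 °C, 12 h light-dark. Compound dissolved in water, given i.p. at 10 mL/kg, 15 min before automated SmartCube session; behaviour captured by digital video and classified by computer algorithms into a behavioural signature.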

[14] = molecular target: T2, Neuronal acetylcholine receptor; alpha4/beta2; test: Agonist activity at human alpha4beta2 nAChR expressed in human SH-EP1 cells after 9.5 mins by 86Rb+ efflux assay; assay type: cell-based
[15] = molecular target: T2, Neuronal acetylcholine receptor; alpha4/beta2; test: Agonist activity at human (alpha4beta2 )2beta2 expressed in human SH-EP1 cells after 9.5 mins by 86Rb+ efflux assay relative to carbamylcholine; assay type: cell-based
[16] = molecular target: T2, Neuronal acetylcholine receptor; alpha4/beta2; test: Agonist activity at human (alpha4beta2 )2alpha4 expressed in human SH-EP1 cells after 9.5 mins by 86Rb+ efflux assay relative to carbamylcholine; assay type: cell-based
[17] = molecular target: alpha3beta4 nAChR (neuronal acetylcholine receptor alpha3/beta4) (Rattus norvegicus, UniProt P04757+P12392); test: Displacement of [3H]epibatidine from rat alpha3beta4 nAChR at 10 uM by liquid scintillation counting; conditions: probe [3H]epibatidine
[18] = Antidepressant activity in po dosed BALB/cJ mouse assessed as decrease in immobility time administered 30 mins and measured over 6 mins by classical Porsolt's forced swim test; assay type: functional, organism-based
Procedure, shortened: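 Male BALB/cJ mice, 8–10 weeks, dosed po in water (10 mL/kg) at 1 and 10 mg/kg; water vehicle, sertraline 20 mg/kg ip as positive control. 30 min later placed in 1 L beaker with 12 cm of 23 °C water; immobility recorded over 6-min trial, total time analysed by ANOVA.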

[19] = Antidepressant activity in C57BL6 mouse at 5 mg/kg, ip administered 15 mins prior to testing by SmartCube automated system based method; assay type: functional, organism-based; procedure, shortened: as §3

Sequence of Neuronal acetylcholine receptor; alpha2/beta4 (P12389 whole entry): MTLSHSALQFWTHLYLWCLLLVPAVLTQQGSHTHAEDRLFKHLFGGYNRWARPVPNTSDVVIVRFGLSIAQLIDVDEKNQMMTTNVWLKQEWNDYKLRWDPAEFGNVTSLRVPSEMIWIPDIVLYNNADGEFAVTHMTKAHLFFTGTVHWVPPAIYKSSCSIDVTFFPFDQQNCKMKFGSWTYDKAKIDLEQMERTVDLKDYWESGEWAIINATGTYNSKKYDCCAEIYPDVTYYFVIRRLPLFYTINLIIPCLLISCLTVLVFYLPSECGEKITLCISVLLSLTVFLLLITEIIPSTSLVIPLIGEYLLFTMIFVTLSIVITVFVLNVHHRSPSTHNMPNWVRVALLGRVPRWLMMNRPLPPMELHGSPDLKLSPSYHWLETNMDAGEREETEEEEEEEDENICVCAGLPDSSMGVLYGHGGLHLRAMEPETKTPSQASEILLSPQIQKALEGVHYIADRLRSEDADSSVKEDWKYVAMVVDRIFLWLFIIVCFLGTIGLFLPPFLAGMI
Sequence of Neuronal acetylcholine receptor; alpha2/beta4 (P12392 whole entry): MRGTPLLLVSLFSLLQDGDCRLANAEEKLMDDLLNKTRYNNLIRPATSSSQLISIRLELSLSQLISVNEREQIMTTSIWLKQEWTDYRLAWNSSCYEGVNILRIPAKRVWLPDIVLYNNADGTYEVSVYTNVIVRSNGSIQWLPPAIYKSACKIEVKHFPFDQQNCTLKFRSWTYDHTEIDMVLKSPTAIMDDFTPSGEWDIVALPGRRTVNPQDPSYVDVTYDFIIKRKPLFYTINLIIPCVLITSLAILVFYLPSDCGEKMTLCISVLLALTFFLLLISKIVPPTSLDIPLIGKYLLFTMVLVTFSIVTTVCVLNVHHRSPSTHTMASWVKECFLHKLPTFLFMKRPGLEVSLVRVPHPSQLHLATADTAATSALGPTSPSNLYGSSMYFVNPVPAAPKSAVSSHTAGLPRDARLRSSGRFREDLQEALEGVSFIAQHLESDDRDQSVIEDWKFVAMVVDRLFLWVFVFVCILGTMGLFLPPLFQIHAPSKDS
Sequence of Neuronal acetylcholine receptor; alpha2/beta2 (P12389 whole entry): as the sequence (P12389 whole entry) above
Sequence of Neuronal acetylcholine receptor; alpha2/beta2 (P12390 whole entry): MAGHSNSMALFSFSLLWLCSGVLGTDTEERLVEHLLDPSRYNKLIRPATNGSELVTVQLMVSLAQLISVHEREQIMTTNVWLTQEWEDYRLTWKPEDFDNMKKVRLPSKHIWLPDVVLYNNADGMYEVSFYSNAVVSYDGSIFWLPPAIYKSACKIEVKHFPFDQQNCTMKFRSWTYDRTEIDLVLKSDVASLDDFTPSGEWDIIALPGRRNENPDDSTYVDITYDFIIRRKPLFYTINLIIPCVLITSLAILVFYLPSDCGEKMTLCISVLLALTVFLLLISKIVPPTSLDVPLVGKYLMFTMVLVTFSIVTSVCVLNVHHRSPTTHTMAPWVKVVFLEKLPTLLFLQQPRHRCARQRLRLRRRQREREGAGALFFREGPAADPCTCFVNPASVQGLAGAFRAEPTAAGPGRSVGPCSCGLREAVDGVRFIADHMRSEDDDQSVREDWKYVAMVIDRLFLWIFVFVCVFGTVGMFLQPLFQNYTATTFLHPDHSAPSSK
Sequence of Neuronal acetylcholine receptor; alpha3/beta2 (P04757 whole entry): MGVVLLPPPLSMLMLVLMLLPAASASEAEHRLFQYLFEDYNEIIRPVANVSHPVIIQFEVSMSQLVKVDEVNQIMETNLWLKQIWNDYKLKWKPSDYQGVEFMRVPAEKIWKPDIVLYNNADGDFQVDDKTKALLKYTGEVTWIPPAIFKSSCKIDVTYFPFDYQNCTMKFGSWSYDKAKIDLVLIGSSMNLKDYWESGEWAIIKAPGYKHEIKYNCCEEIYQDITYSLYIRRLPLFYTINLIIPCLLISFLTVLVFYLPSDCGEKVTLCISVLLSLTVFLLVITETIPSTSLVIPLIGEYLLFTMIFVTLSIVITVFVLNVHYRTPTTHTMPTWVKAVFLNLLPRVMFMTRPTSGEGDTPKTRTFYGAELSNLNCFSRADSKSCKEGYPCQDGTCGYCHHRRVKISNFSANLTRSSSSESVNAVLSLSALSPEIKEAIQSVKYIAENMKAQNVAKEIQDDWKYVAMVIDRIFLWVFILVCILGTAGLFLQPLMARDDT
Sequence of Neuronal acetylcholine receptor; alpha3/beta2 (P12390 whole entry): as the sequence (P12390 whole entry) above
Sequence of Neuronal acetylcholine receptor; alpha3/beta4 (P04757 whole entry): as the sequence (P04757 whole entry) above
Sequence of Neuronal acetylcholine receptor; alpha3/beta4 (P12392 whole entry): as the sequence (P12392 whole entry) above

Question: For `COCC[C@@H]1C[C@H]1c1cncc(N2C[C@@H]3C[C@H]2CN3)c1`, which Ki [1] is on record?
Answer: Its Ki is 617 nM.

Question: What about the EC50 [2] of the same compound?
Answer: The EC50 was over 10000 nM.

Question: What about the IC50 [3] of the same compound?
Answer: The IC50 was over 10000 nM.

Question: What about the Ki [4] of the same compound?
Answer: Its Ki is 8450 nM.

Question: What about the Ki [5] of the same compound?
Answer: Its Ki is 43.1 nM.

Question: What about the EC50 [6] of the same compound?
Answer: Its EC50 is over 10000 nM.

Question: What about the IC50 [7] of the same compound?
Answer: The IC50 was over 10000 nM.

Question: For `c1cncc(N2CC3CC2CN3)c1` (stereo not drawn), which Ki [1] is on record?
Answer: Its Ki is 3.1 nM.

Question: What about the Ki [8] of the same compound?
Answer: The Ki was 15.2 nM.

Question: What about the Ki [9] of the same compound?
Answer: The Ki was 1 nM.

Question: And the Ki [4]?
Answer: Its Ki is 7.7 nM.

Question: What about the Ki [5] of the same compound?
Answer: Its Ki is 0.3 nM.

Question: What about the Ki [10] of the same compound?
Answer: Its Ki is 64.6 nM.

Question: And the Ki [11]?
Answer: Its Ki is 0.8 nM.

Question: Which results are given for `COCC[C@@H]1C[C@H]1c1cncc(N2CCCNCC2)c1`?
Answer: Ki [1]: 15.8 nM; EC50 [2]: > 10000 nM; Ki [8]: 256 nM; IC50 [3]: > 10000 nM; Efficacy [12]: 79%; IC50 [12]: 15.7 nM; Activity [13]: Active; Ki [9]: 0.5 nM; Ki [4]: 168 nM; Ki [5]: 0.3 nM; EC50 [14]: 17.1 nM; Efficacy [15]: 63%; Efficacy [16]: -5.6%; Ki [10]: > 10000 nM; Ki [11]: 2.7 nM; EC50 [6]: > 10000 nM; IC50 [7]: > 10000 nM

Question: For `CN1CCCN(c2cncc(-c3cc(CCO)no3)c2)CC1`, which Ki [1] is on record?
Answer: The Ki was 1040 nM.

Question: What about the EC50 [2] of the same compound?
Answer: Its EC50 is over 10000 nM.

Question: What about the Ki [8] of the same compound?
Answer: Its Ki is over 10000 nM.

Question: And the IC50 [3]?
Answer: Its IC50 is over 10000 nM.

Question: And the Ki [4]?
Answer: Its Ki is 4940 nM.

Question: And the inhibition at 10 µM [17]?
Answer: Its inhibition at 10 µM is under 50%.

Question: And the Ki [5]?
Answer: Its Ki is 46.3 nM.

Question: What about the EC50 [6] of the same compound?
Answer: The EC50 was over 10000 nM.

Question: What about the IC50 [7] of the same compound?
Answer: The IC50 was over 10000 nM.

Question: With `COCC[C@H]1C[C@@H]1c1cncc(N2CCCNCC2)c1` as the compound, how does the Ki [1] read?
Answer: Its Ki is 17 nM.

Question: What about the EC50 [2] of the same compound?
Answer: Its EC50 is over 10000 nM.

Question: And the Ki [8]?
Answer: Its Ki is 460 nM.

Question: And the IC50 [3]?
Answer: The IC50 was over 10000 nM.

Question: And the Efficacy [12]?
Answer: Its Efficacy is 74%.

Question: What about the IC50 [12] of the same compound?
Answer: The IC50 was 16 nM.

Question: And the Ki [9]?
Answer: Its Ki is 0.7 nM.

Question: What about the Ki [4] of the same compound?
Answer: Its Ki is 151 nM.

Question: What about the Ki [5] of the same compound?
Answer: Its Ki is 0.3 nM.

Question: What about the EC50 [14] of the same compound?
Answer: The EC50 was 15.9 nM.

Question: And the Efficacy [15]?
Answer: The Efficacy was 81%.

Question: And the Activity [18]?
Answer: The Activity was “Dose-dependent effect”.

Question: And the Activity [19]?
Answer: Its Activity is “Active”.

Question: What about the Efficacy [16] of the same compound?
Answer: The Efficacy was -9.3%.

Question: And the Ki [10]?
Answer: The Ki was over 10000 nM.

Question: And the Ki [11]?
Answer: Its Ki is 2.7 nM.

Question: What about the EC50 [6] of the same compound?
Answer: Its EC50 is over 10000 nM.

Question: What about the IC50 [7] of the same compound?
Answer: The IC50 was over 10000 nM.

Question: What does the source list for `COCC[C@H]1C[C@@H]1c1cncc(N2C[C@@H]3C[C@H]2CN3)c1`?
Answer: Ki [1]: 141 nM; EC50 [2]: > 10000 nM; Ki [8]: 4810 nM; IC50 [3]: > 10000 nM; Ki [4]: 1340 nM; Ki [5]: 3.1 nM; EC50 [6]: > 10000 nM; IC50 [7]: > 10000 nM

Question: Which Ki [1] does the source give for `OCCc1cc(-c2cncc(N3CCCNCC3)c2)on1` here?
Answer: The Ki was 42 nM.

Question: And the EC50 [2]?
Answer: The EC50 was over 10000 nM.

Question: What about the Ki [8] of the same compound?
Answer: The Ki was 331 nM.

Question: What about the IC50 [3] of the same compound?
Answer: The IC50 was over 10000 nM.

Question: And the Efficacy [12]?
Answer: The Efficacy was 68%.

Question: What about the IC50 [12] of the same compound?
Answer: Its IC50 is 50.8 nM.

Question: What about the Activity [13] of the same compound?
Answer: Its Activity is “Active”.

Question: And the Ki [9]?
Answer: Its Ki is 0.8 nM.

Question: What about the Ki [4] of the same compound?
Answer: Its Ki is 67.6 nM.

Question: What about the Ki [5] of the same compound?
Answer: Its Ki is 0.8 nM.

Question: And the EC50 [14]?
Answer: Its EC50 is 30.9 nM.

Question: And the Efficacy [15]?
Answer: Its Efficacy is 58%.

Question: What about the Efficacy [16] of the same compound?
Answer: The Efficacy was -5%.

Question: And the Ki [10]?
Answer: Its Ki is 8100 nM.

Question: And the Ki [11]?
Answer: Its Ki is 3.5 nM.

Question: What about the EC50 [6] of the same compound?
Answer: The EC50 was over 10000 nM.

Question: What about the IC50 [7] of the same compound?
Answer: The IC50 was over 10000 nM.

Question: With `COCC[C@H]1C[C@@H]1c1cncc(N2CCCN(C)CC2)c1` as the compound, how does the Ki [1] read?
Answer: The Ki was 681 nM.

Question: What about the EC50 [2] of the same compound?
Answer: Its EC50 is over 10000 nM.

Question: What about the IC50 [3] of the same compound?
Answer: The IC50 was over 10000 nM.

Question: And the IC50 [12]?
Answer: Its IC50 is over 1000 nM.

Question: What about the pIC50 ([12]; sh-ep1) of the same compound?
Answer: The pIC50 was under 6.

Question: And the Ki [9]?
Answer: The Ki was 25.4 nM.

Question: What about the Ki [4] of the same compound?
Answer: The Ki was 4810 nM.

Question: And the Ki [5]?
Answer: The Ki was 18.1 nM.

Question: And the EC50 [14]?
Answer: The EC50 was over 1000 nM.

Question: What about the pEC50 ([14]; sh-ep1) of the same compound?
Answer: The pEC50 was under 6.

Question: And the Ki [11]?
Answer: Its Ki is 33.8 nM.

Question: What about the EC50 [6] of the same compound?
Answer: The EC50 was over 10000 nM.

Question: What about the IC50 [7] of the same compound?
Answer: Its IC50 is over 10000 nM.

Question: For `c1cncc(N2CCCNCC2)c1`, which Ki [1] is on record?
Answer: Its Ki is 5.1 nM.

Question: And the Ki [8]?
Answer: Its Ki is 62 nM.

Question: And the Ki [9]?
Answer: Its Ki is 3.4 nM.

Question: And the Ki [4]?
Answer: The Ki was 71.6 nM.

Question: And the Ki [5]?
Answer: Its Ki is 1.1 nM.

Question: What about the Ki [10] of the same compound?
Answer: Its Ki is 366 nM.

Question: What about the Ki [11] of the same compound?
Answer: Its Ki is 3.3 nM.
